From ChEMBL document CHEMBL2390929, “New nitric oxide donating 1,2,4-triazole/oxime hybrids: synthesis, investigation of anti-inflammatory, ulceroginic liability and antiproliferative activities” (Bioorg Med Chem, 2013)

Assays:
UACC-62 = experiment: Cytotoxicity against human UACC62 cells assessed as cell growth at 10^-5 M after 48 hrs by SRB assay; type: functional; conditions: UACC-62, 48 h, read-out: Activity
In short: (§1)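 NCI-60 one-dose screen across nine tumour subpanels. Each agent added once at 10^-5 M, cultures incubated 48 h. Endpoint is sulforhodamine B protein staining read spectrophotometrically. Output is percent growth of treated cells relative to untreated controls.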

OVCAR-4 = experiment: Cytotoxicity against human OVCAR4 cells assessed as cell growth at 10^-5 M after 48 hrs by SRB assay; type: functional; conditions: OVCAR-4, 48 h, read-out: Activity
In short: (§2)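 NCI 60-cell-line primary one-dose screen across nine tumour subpanels. Compound added at a single concentration of 10^-5 M and cultures incubated 48 h. Endpoint was sulforhodamine B protein staining read spectrophotometrically, with growth expressed as percent of untreated control cells.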

[1] = Induction of nitric oxide release in phosphate buffer at pH 7.4 at 0.1 mM after 3 hrs by Griess method in presence of 0.5 mM of N-acetylcysteine; type: physicochemical; conditions: pH 7.4, 3 h, 100 µM
In short: (§3)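 Compound in DMF diluted to final 10^-4 M in 1:1 50 mM phosphate buffer pH 7.4/MeOH with 5×10^-4 M N-acetylcysteine, 37 °C. Aliquot mixed with Griess reagent, 10 min at room temperature, A546 read. Nitrite quantified against sodium nitrite standards (10–80 nmol/mL); NO expressed as mol/mol. n = 4 reaction mixtures per compound.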

MDA-MB-231 = experiment: Cytotoxicity against human MDA-MB-231 cells assessed as cell growth at 10^-5 M after 48 hrs by SRB assay; type: functional; conditions: MDA-MB-231, 48 h, read-out: Activity; in short: as §2
786-0 = experiment: Cytotoxicity against human 786-0 cells assessed as cell growth at 10^-5 M after 48 hrs by SRB assay; type: functional; conditions: 786-0, 48 h, read-out: Activity; in short: as §2
A498 = experiment: Cytotoxicity against human A498 cells assessed as cell growth at 10^-5 M after 48 hrs by SRB assay; type: functional; conditions: A498, 48 h, read-out: Activity; in short: as §2
[2] = Induction of nitric oxide release in phosphate buffer at pH 7.4 at 0.1 mM after 5 hrs by Griess method in presence of 0.5 mM of N-acetylcysteine; type: physicochemical; conditions: pH 7.4, 5 h, 100 µM; in short: as §3
NCI-H226 = experiment: Cytotoxicity against human NCI-H226 cells assessed as cell growth at 10^-5 M after 48 hrs by SRB assay; type: functional; conditions: NCI-H226, 48 h, read-out: Activity; in short: as §2
NCI/ADR-RES = experiment: Cytotoxicity against human NCI/ADR-RES cells assessed as cell growth at 10^-5 M after 48 hrs by SRB assay; type: functional; conditions: read-out: Activity; in short: as §2
DU-145 = experiment: Cytotoxicity against human DU145 cells assessed as cell growth at 10^-5 M after 48 hrs by SRB assay; type: functional; conditions: DU-145, 48 h, read-out: Activity; in short: as §2
A549 = experiment: Cytotoxicity against human A549 cells assessed as cell growth at 10^-5 M after 48 hrs by SRB assay; type: functional; conditions: A549, 48 h, read-out: Activity; in short: as §2
[3] = Induction of nitric oxide release in phosphate buffer at pH 7.4 at 0.1 mM after 6 hrs by Griess method in presence of 0.5 mM of N-acetylcysteine; type: physicochemical; conditions: pH 7.4, 6 h, 100 µM; in short: as §3
SK-MEL-28 = experiment: Cytotoxicity against human SK-MEL-28 cells assessed as cell growth at 10^-5 M after 48 hrs by SRB assay; type: functional; conditions: SK-MEL-28, 48 h, read-out: Activity; in short: as §1
T47D = experiment: Cytotoxicity against human T47D cells assessed as cell growth at 10^-5 M after 48 hrs by SRB assay; type: functional; conditions: read-out: Activity; in short: as §1
HCC 2998 = experiment: Cytotoxicity against human HCC2998 cells assessed as cell growth at 10^-5 M after 48 hrs by SRB assay; type: functional; conditions: HCC 2998, 48 h, read-out: Activity; in short: as §2
CCRF-CEM = experiment: Cytotoxicity against human CCRF-CEM cells assessed as cell growth at 10^-5 M after 48 hrs by SRB assay; type: functional; conditions: read-out: Activity; in short: as §2
Rattus norvegicus = experiment: Gastrointestinal toxicity in albino rat assessed as ulcer index at 0.28 mmol/kg, po (reference value: 0.60 +/- 0.05); type: organism-based; conditions: in vivo
HCT-15 = experiment: Cytotoxicity against human HCT15 cells assessed as cell growth at 10^-5 M after 48 hrs by SRB assay; type: functional; conditions: HCT-15, 48 h, read-out: Activity; in short: as §2
[4] = Induction of nitric oxide release in phosphate buffer at pH 7.4 at 0.1 mM after 4 hrs by Griess method in presence of 0.5 mM of N-acetylcysteine; type: physicochemical; conditions: pH 7.4, 4 h, 100 µM; in short: as §3
HT-29 = experiment: Cytotoxicity against human HT-29 cells assessed as cell growth at 10^-5 M after 48 hrs by SRB assay; type: functional; conditions: HT-29, 48 h, read-out: Activity; in short: as §2
HOP-92 = experiment: Cytotoxicity against human HOP92 cells assessed as cell growth at 10^-5 M after 48 hrs by SRB assay; type: functional; conditions: HOP-92, 48 h, read-out: Activity; in short: as §2
Malme-3M = experiment: Cytotoxicity against human MALME-3M cells assessed as cell growth at 10^-5 M after 48 hrs by SRB assay; type: functional; conditions: read-out: Activity; in short: as §2
OVCAR-3 = experiment: Cytotoxicity against human OVCAR3 cells assessed as cell growth at 10^-5 M after 48 hrs by SRB assay; type: functional; conditions: OVCAR-3, 48 h, read-out: Activity; in short: as §2
UACC-257 = experiment: Cytotoxicity against human UACC257 cells assessed as cell growth at 10^-5 M after 48 hrs by SRB assay; type: functional; conditions: UACC-257, 48 h, read-out: Activity; in short: as §1
SK-MEL-2 = experiment: Cytotoxicity against human SK-MEL-2 cells assessed as cell growth at 10^-5 M after 48 hrs by SRB assay; type: functional; conditions: SK-MEL-2, 48 h, read-out: Activity; in short: as §2
MDA-MB-435 = experiment: Cytotoxicity against human MDA-MB-435 cells assessed as cell growth at 10^-5 M after 48 hrs by SRB assay; type: functional; conditions: MDA-MB-435, 48 h, read-out: Activity; in short: as §2
SK-OV-3 = experiment: Cytotoxicity against human SKOV3 cells assessed as cell growth at 10^-5 M after 48 hrs by SRB assay; type: functional; conditions: SK-OV-3, 48 h, read-out: Activity; in short: as §1
SK-MEL-5 = experiment: Cytotoxicity against human SK-MEL-5 cells assessed as cell growth at 10^-5 M after 48 hrs by SRB assay; type: functional; conditions: SK-MEL-5, 48 h, read-out: Activity; in short: as §1
SNB-19 = experiment: Cytotoxicity against human SNB19 cells assessed as cell growth at 10^-5 M after 48 hrs by SRB assay; type: functional; conditions: SNB-19, 48 h, read-out: Activity; in short: as §1
SF-539 = experiment: Cytotoxicity against human SF539 cells assessed as cell growth at 10^-5 M after 48 hrs by SRB assay; type: functional; conditions: SF-539, 48 h, read-out: Activity; in short: as §2
ACHN = experiment: Cytotoxicity against human ACHN cells assessed as cell growth at 10^-5 M after 48 hrs by SRB assay; type: functional; conditions: read-out: Activity; in short: as §2
KM12 = experiment: Cytotoxicity against human KM12 cells assessed as cell growth at 10^-5 M after 48 hrs by SRB assay; type: functional; conditions: KM12, 48 h, read-out: Activity; in short: as §2

CCn1c(SC/C(=N/O)c2ccccc2)nnc1-c1ccc(OC)c(OC)c1
growth at 10 µM (UACC-62): 95.5% | growth at 10 µM (OVCAR-4): 97.5% | Activity [1]: 0.2 mol/mol | growth at 10 µM (MDA-MB-231): 104% | growth at 10 µM (786-0): 115% | growth at 10 µM (A498): 92.3% | Activity [2]: 0.25 mol/mol | growth at 10 µM (NCI-H226): 97.6% | growth at 10 µM (NCI/ADR-RES): 103% | growth at 10 µM (DU-145): 112% | growth at 10 µM (A549): 95.7% | Activity [3]: 0.2 mol/mol | growth at 10 µM (SK-MEL-28): 103% | growth at 10 µM (T47D): 99.6% | growth at 10 µM (HCC 2998): 104% | growth at 10 µM (CCRF-CEM): 98% | UI (Rattus norvegicus): 1.58 | growth at 10 µM (HCT-15): 105% | Activity [4]: 0.24 mol/mol | growth at 10 µM (HT-29): 100% | growth at 10 µM (HOP-92): 107% | growth at 10 µM (Malme-3M): 94.8% | growth at 10 µM (OVCAR-3): 106% | growth at 10 µM (UACC-257): 104% | growth at 10 µM (SK-MEL-2): 105% | growth at 10 µM (MDA-MB-435): 116% | growth at 10 µM (SK-OV-3): 96.4% | growth at 10 µM (SK-MEL-5): 96.3% | growth at 10 µM (SNB-19): 99.9% | growth at 10 µM (SF-539): 100% | growth at 10 µM (ACHN): 103% | growth at 10 µM (KM12): 100%
